These results are taken from ChEMBL document CHEMBL1127808, “Structure-distribution relationships for metal-labeled myocardial imaging agents: comparison of a series of cationic gallium (III) complexes with hexadentate bis(salicylaldimine) ligands” (J Med Chem, 1994).

Molecules are shown by their SMILES.

Assay type in all cases: functional
Assay [1] can be described thus: Ratio of retention of tracer Gallium in Heart to blood was determined after intravenous administration to rats after 1 min. In a few lines:
(§1)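 Heart-to-liver and heart-to-blood ratios were calculated from percent injected dose per gram of tissue. No-carrier-added 67Ga complex (1–3 μCi, 0.1–0.2 mL) in 5% ethanol/saline with 5–10% propylene glycol, radiochemical purity >98%, was given as a femoral vein bolus to male Sprague-Dawley rats under ether anesthesia. Rats were decapitated at 1, 15 or 120 min and tissues gamma counted. Mean ± SD, n = 3–4.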

Assay [2] relates to Rattus norvegicus. Description: Retention of tracer Gallium in liver of rats after intravenous administration and Gallium-67 Bis(salicylaldimine) after 1 min. In a few lines:
(§2)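 Male Sprague-Dawley rats under ether anesthesia received a femoral vein bolus of no-carrier-added 67Ga complex (1–3 μCi, 0.1–0.2 mL; 5% ethanol in 0.16 M NaCl with 5–10% propylene glycol, filtered 0.2 μm). Injected dose was found by weighing the syringe. Rats were decapitated at 1 or 120 min. Organs were blotted, weighed and gamma counted against an injectate standard, giving percent injected dose per organ. Blood was taken as 7% of body mass. Mean ± SD, n = 3–4.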

Assay [3] relates to Rattus norvegicus. Description: Retention of tracer Gallium in liver of rats after intravenous administration and Gallium-67 Bis(salicylaldimine) after 120 min. The essentials: as §2
In assay [4] the test system is Rattus norvegicus. Description: Retention of tracer Gallium in blood of rats after intravenous administration and Gallium-67 Bis(salicylaldimine) after 1 min. In a few lines:
as §2

Assay [5] can be described thus: Ratio of retention of tracer Gallium in Heart to Liver was determined after intravenous administration to rats after 1 min. In a few lines:
as §1

A short description of assay [6]: Ratio of retention of tracer Gallium in Heart to Liver was determined after intravenous administration to rats after 15 min. In a few lines:
as §1

In assay [7] the test system is Rattus norvegicus. The assay is described as follows: Retention of tracer Gallium in blood of rats after intravenous administration and Gallium-67 Bis(salicylaldimine) after 120 min. In a few lines:
as §2

The subject of assay [8] is Rattus norvegicus. The assay is described as follows: Retention of tracer Gallium in heart of rats after intravenous administration and Gallium-67 Bis(salicylaldimine) after 1 min. In a few lines: as §2
Assay [9] in a line: Ratio of retention of tracer Gallium in Heart to blood was determined after intravenous administration to rats after 120 min. The essentials:
as §1

Assay [10] concerns Rattus norvegicus. Description: Retention of tracer Gallium in lung of rats after intravenous administration and Gallium-67 Bis(salicylaldimine) after 1 min. In a few lines: as §2
In assay [11] the test system is Rattus norvegicus. Description: Retention of tracer Gallium in kidney of rats after intravenous administration and Gallium-67 Bis(salicylaldimine) after 1 min. The essentials: as §2
The subject of assay [12] is Rattus norvegicus. The assay is described as follows: Retention of tracer Gallium in kidney of rats after intravenous administration and Gallium-67 Bis(salicylaldimine) after 120 min. In a few lines: as §2
The nature of assay [13]: Ratio of retention of tracer Gallium in Heart to blood was determined after intravenous administration to rats after 15 min. The essentials:
as §1

Assay [14] can be described thus: Ratio of retention of tracer Gallium in Heart to Liver was determined after intravenous administration to rats after 120 min. In a few lines: as §1
Assay [15] concerns Rattus norvegicus. The assay is described as follows: Retention of tracer Gallium in heart of rats after intravenous administration and Gallium-67 Bis(salicylaldimine) after 120 min. The essentials: as §2
Assay [16] deals with Rattus norvegicus. The assay is described as follows: Retention of tracer Gallium in lung of rats after intravenous administration and Gallium-67 Bis(salicylaldimine) after 120 min. In a few lines: as §2
Assay [17] concerns Rattus norvegicus. The assay is described as follows: Retention of tracer Gallium in kidney of rats after intravenous administration and Gallium-67 Bis(salicylaldimine) after 1 min was determined. In a few lines:
as §2

In assay [18] the test system is Rattus norvegicus. The assay is described as follows: Retention of tracer Gallium in kidney of rats after intravenous administration and Gallium-67 Bis(salicylaldimine) after 120 min was determined. The essentials:
as §2

Turning to `COc1ccc(O)c(/C=N/CCCNCCNCCC/N=C/c2cc(OC)ccc2O)c1`, the Ratio in [1] turned out to be 0.89; in assay [5], 0.15; in assay [6] it was 0.19; in [9] it was 4.3; in [13], 2.6; in assay [14], 0.42. Moreover, the Injected dose is listed as 26.5% in assay [2]; 6.8% in assay [3]; 7.55% in assay [4]; 1.11% in [7]; 0.34% in [8]; 0.79% in [10]. The Injected dose in [11] is on record as 7.64%; in [12] it was 1.19%; in assay [15] it was 0.23%; in assay [16], 0.18%.

With `COc1cc(O)c(/C=N/CCCNCCNCCC/N=C/c2c(O)cc(OC)cc2OC)c(OC)c1`, the Ratio in assay [1] was determined as 2.3; in assay [5], 0.32; in assay [6], 0.56; in assay [9] it was 45.6; in [13], 18.1; in assay [14] it was 4.1. Moreover, the Injected dose in [2] is listed as 43%; in assay [3] it was 3.1%; in assay [4], 8.49%; in assay [7], 0.33%; in assay [8], 1.04%; in [10] it was 0.92%. For the same molecule, the Injected dose in [11] is recorded as 5.26%; in assay [12], 2.17%; in assay [15] it was 0.86%; in assay [16] it was 0.52%.

`COc1cc(C)c(/C=N/CCCNCCNCCC/N=C/c2c(C)cc(OC)cc2O)c(O)c1`: the Ratio in assay [1] is 3.4; in [5], 0.45; in [9], 45.1; in assay [14] it was 3.6. Moreover, the Injected dose turned out to be 28.8% in [2]; 3.4% in assay [3]; 5.94% in assay [4]; 0.43% in [7]; 1.08% in assay [8]; 0.88% in [10]. In addition, the Injected dose stood at 5.39% in assay [11], 1.94% in assay [12], 1.03% in assay [15] and 0.55% in assay [16].

On to `COc1cc(O)c(/C=N\CC(C)(C)CNCCNCC(C)(C)C/N=C/c2c(O)cc(OC)cc2OC)c(OC)c1`, for which the Ratio in assay [1] worked out at 1.1; in [5] it was 0.23; in assay [6] it was 0.32; in [9] it was 44.5; in assay [13] it was 9.6; in assay [14] it was 3.24. For the same molecule, the Injected dose is given as 50.6% in [2]; 3.9% in [3]; 18.8% in [4]; 0.45% in assay [7]; 1.03% in assay [8]; 1.63% in assay [10]. For the same molecule, the Injected dose is 8.33% in assay [11], 5.4% in assay [12], 1.01% in assay [15] and 0.64% in assay [16].

For `COc1ccc(/C=N/CCCNCCNCCC/N=C/c2ccc(OC)cc2O)c(O)c1`, the Ratio in [1] turned out to be 2.99; in assay [5], 0.32; in assay [6], 0.62; in assay [9] it was 30.6; in assay [13] it was 17.6; in assay [14], 1.6. For the same molecule, the Injected dose is recorded as 25.2% in [2]; 5.1% in [3]; 4.44% in [4]; 0.42% in [7]; 0.67% in [8]; 1.05% in assay [10]. Besides, the Injected dose in assay [11] is recorded as 8.42%; in assay [12], 1.69%; in [15], 0.65%; in assay [16], 0.38%.

For `COc1cc(O)c(/C=N/CCCNCCNCCC/N=C/c2cc(C)c(OC)cc2O)cc1C`, the Ratio in assay [1] is listed as 2.1; in assay [5] it was 0.14; in assay [9] it was 30; in [14], 1.92. Also, the Injected dose in [2] turned out to be 39.5%; in [17], 5.14%; in assay [3] it was 5.3%; in [4] it was 7.79%; in assay [7], 0.61%; in assay [8], 0.88%. Moreover, the Injected dose amounted to 0.79% in assay [10], 2.74% in assay [18], 0.89% in assay [15] and 0.42% in assay [16].

Take `CCN(CC)c1ccc(/C=N/CCCNCCNCCC/N=C/c2ccc(N(CC)CC)cc2O)c(O)c1`: the Ratio in assay [1] stood at 1.22; in [5], 0.24; in assay [6] it was 0.28; in assay [9] it was 9.2; in assay [13], 4.5; in assay [14], 0.86. The Injected dose was found to be 38.1% in assay [2]; 9.7% in [3]; 11.1% in assay [4]; 1.27% in assay [7]; 0.69% in assay [8]; 1.26% in assay [10]. Moreover, the Injected dose in [11] turned out to be 6.33%; in assay [12], 4.67%; in [15], 0.65%; in assay [16], 0.67%.

Turning to `CCN(CC)c1ccc(/C=N\CC(C)(C)CNCCNCC(C)(C)C/N=C/c2ccc(N(CC)CC)cc2O)c(O)c1`, the Ratio was 0.45 in assay [1]; 0.17 in [5]; 0.13 in assay [6]; 8.1 in assay [9]; 1.9 in assay [13]; 0.5 in assay [14]. Besides, the Injected dose was found to be 47% in assay [2]; 11.1% in assay [3]; 30.6% in assay [4]; 1.06% in assay [7]; 0.66% in assay [8]; 5.3% in assay [10]. In addition, the Injected dose in assay [11] was 4.25%; in [12] it was 5.17%; in assay [15], 0.4%; in [16], 1.31%.

In the case of `Oc1ccccc1/C=N/CCCNCCNCCC/N=C/c1ccccc1O`, the Ratio was 2.15 in assay [1]; 0.2 in assay [5]; 0.51 in [6]; 12.2 in assay [9]; 8.3 in assay [13]; 0.9 in assay [14]. Also, the Injected dose in assay [2] was found to be 26.7%; in [3] it was 5.3%; in assay [4], 4.21%; in assay [7] it was 0.64%; in [8], 0.45%; in assay [10], 1%. Also, the Injected dose in assay [11] turned out to be 9.84%; in [12], 1.4%; in assay [15], 0.41%; in assay [16] it was 0.28%.

`CCOc1cc(C)c(/C=N/CCCNCCNCCC/N=C/c2c(C)cc(OCC)cc2O)c(O)c1`: the Ratio in assay [1] stood at 2.2; in assay [5], 0.29; in assay [6], 0.73; in assay [9], 40.5; in [13] it was 20.9; in assay [14] it was 2.7. The Injected dose in [2] was determined as 29.5%; in assay [3] it was 3%; in [4] it was 7.73%; in assay [7], 0.42%; in [8] it was 0.91%; in assay [10], 0.8%. For the same molecule, the Injected dose in assay [11] is 5.24%; in assay [12], 2.42%; in assay [15] it was 0.87%; in assay [16], 0.49%.

As to `CC(C)c1ccc(O)c(/C=N/CCCNCCNCCC/N=C/c2cc(C(C)C)ccc2O)c1`, the Ratio in assay [1] was 0.54; in [5], 0.16; in assay [9] it was 8.6; in assay [14] it was 0.75. For the same molecule, the Injected dose in assay [2] is listed as 49.2%; in assay [3], 8.5%; in [4], 23.4%; in [7], 1.21%; in [8] it was 0.67%; in [10] it was 1.06%. For the same molecule, the Injected dose came to 6.02% in assay [11], 3.95% in [12], 0.55% in [15] and 0.36% in assay [16].
